The text below walks through data of article PMC4285304 (Journal of Thrombosis and Haemostasis, 2014).

Read-outs that look alike come from different tables or passages of the source. Bounds are passed on as bounds.

Data set [1] relates to tissue factor-induced thrombin generation in normal human platelet-poor plasma. In words: Thrombin generation assay. Format: biochemical. As to conditions: for maximal increase in Cmax over baseline / maximal increase in ETP over baseline: absence of rhs-TM, lower concentration range, not significant; for Cmax increase vs. control / ETP increase vs. control: presence of rhs-TM 10 nmol L^−1; for IC50: normal human PPP. The method in brief: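 Citrated blood (3.12%, 1/10 vol) came from unmedicated healthy donors; PPP was prepared at 1000× g for 20 min at room temperature. Individual-donor PPP was spiked with increasing test compound concentrations (3–948 or 3–1090 nmol L−1) or vehicle, with or without rhs-TM (final 10 nmol L−1). TF was 1.67 pmol L−1 and phospholipid 1.33 μmol L−1 (final). After 5 min at 37 °C, FluCa was added. Calibrated thrombogram gave Cmax and ETP; n = 8–12.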

For data set [2], the system named is prothrombin fragment 1+2 generation in normal human platelet-poor plasma. In words: Prothrombin fragment 1+2. The class given is biochemical. As to conditions: for F1+2 increase: same concentration range as by the CAT method (melagatran 119–474, dabigatran 136–545 nmol L^−1); for IC50: read-out: F1+2 generation IC50, normal human PPP.
Data set [3] concerns prothrombin fragment 1+2 generation in protein C-deficient human plasma. In words: Prothrombin fragment 1+2. As to conditions: presence of TM. The class given is biochemical. The method in brief: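 Protein C-deficient human plasma was spiked with test compound (increasing concentrations) or vehicle plus rhs-TM (final 10 nmol L−1), then defibrinated with PefablocFG (final 6 mg mL−1). The CAT-type TF/phospholipid trigger was used, started with Fluo-buffer (HEPES, CaCl2, 5% DMSO, no substrate) and stopped after 12 min with PPACK (final 10 μmol L−1). Samples went into EDTA (final 100 mmol L−1) at 4 °C and were stored at −20 °C. F1+2 was measured by ELISA.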

In data set [4] the test system is thrombin generation in protein C-deficient human plasma. In words: Thrombin generation assay. Format: biochemical. The following applies: absence or presence of rhs-TM. An outline of the steps: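 Lyophilised protein C-deficient human plasma was spiked with increasing test compound concentrations or vehicle, with or without rhs-TM (final 10 nmol L−1). Thrombin generation was triggered with TF 1.67 pmol L−1 and phospholipid 1.33 μmol L−1 (final), incubated 5 min at 37 °C, and started with FluCa (HEPES, CaCl2, fluorogenic substrate). Fluorescence was calibrated per sample; Cmax and ETP were derived; n = 3.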

A further data set has as its system plasma fibrinogen. In words: Tissue factor-induced hypercoagulability in rats: fibrinogen levels. As to conditions: rat. The class given is in vivo.
In data set [5] the test system is thrombin–antithrombin (TAT) complex. In words: Tissue factor-induced hypercoagulability in rats: plasma TAT levels. Format: in vivo. As to conditions: rat; for effect on TF-induced increase in TAT levels: 0.3 mg kg^−1 i.v., 10 minutes after TF 8 mg kg^−1.
A further data set relates to platelet count. In words: Tissue factor-induced hypercoagulability in rats: platelet count. The class given is in vivo. As to conditions: rat.
Another data set deals with thrombin bound to TM. As to conditions: cited from earlier work.
A short description of data set [6]: Plasma concentrations of rivaroxaban and melagatran in rats. The class given is in vivo. The following applies: rat, 15 minutes after drug, 10 minutes after TF.
Data set [7] has as its system activated partial thromboplastin time. In words: Activated partial thromboplastin time. Format: in vivo. The following applies: rat, 15 minutes after drug, 10 minutes after TF. The method in brief:
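Male Wistar rats (227–273 g) were fasted overnight and anaesthetised with i.p. pentobarbital-Na (80–100 mg kg−1). Test compound in 0.9% NaCl (0.001–0.3 mg kg−1) or vehicle (1 mL kg−1) was given i.v., then 5 min later recombinant TF (8 mg kg−1) or vehicle (sham) was given as a slow i.v. bolus. Citrated aortic blood was drawn 10 min after TF. APTT was measured on PPP by ball coagulometer, as fold over baseline; n = 10.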

A further data set has as its system prothrombin time. In words: Prothrombin time. Format: in vivo. The following applies: rat; for PT prolongation: 15 minutes after drug, 10 minutes after TF. The method in brief:
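Rats (male Wistar, 227–273 g) were fasted overnight and anaesthetised with i.p. pentobarbital-Na (80–100 mg kg−1). Test compound in PEG:H2O:glycerol (996:100:60 g), 0.001–0.3 mg kg−1, or vehicle (1 mL kg−1) was given i.v. After 5 min, TF (8 mg kg−1) or vehicle (sham) was given as a slow i.v. bolus. Citrated aortic blood was taken 10 min later. PT on PPP by ball coagulometer, expressed as fold over baseline; n = 10.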

Data set [8] concerns mortality of treated animals. As to conditions: TF-induced hypercoagulation; cited from earlier work.
Setting [9] is: read-out: Cmax IC50, peak thrombin generation, +TM (rhs-TM 10 nmol L^−1).
Setting [10] is: read-out: Cmax IC50, peak thrombin generation, −TM (absence of rhs-TM).
Where [11] appears, read: read-out: ETP IC50, endogenous thrombin potential, +TM (rhs-TM 10 nmol L^−1).
The mark [12] stands for this setting: read-out: ETP IC50, endogenous thrombin potential, −TM (absence of rhs-TM).
Setting [13] is: presence of rhs-TM 10 nmol L^−1.
Where [14] appears, read: melagatran at 119–474 nmol L^−1.
Setting [15] is: whole dose range tested (0.001–0.3 mg kg^−1 i.v.).

Regarding `[H]/N=C(/N)c1ccc(NCc2nc3cc(C(=O)N(CCC(=O)O)c4ccccn4)ccc3n2C)cc1` [Dabigatran], in [1], the “maximal increase in Cmax over baseline” value was 11%. In addition, in data set [1], the “maximal increase in ETP over baseline” value came out at 5%. Further, the “Cmax increase vs. control” value in data set [1] (dabigatran at 68–545 nmol L^−1) was 2.0–3.3 fold. The “ETP increase vs. control” value in data set [1] (dabigatran at 136–545 nmol L^−1) is listed as 2.2–2.6 fold. The IC50 in [1] (setting [9]) is over 1090 nM; in [1] (setting [10]) it was 976 ± 71 nM; in data set [1] (setting [11]) it was over 1090 nM; in data set [1] (setting [12]) it was 722 ± 44 nM; in data set [2] (absence of rhs-TM) it was 387 ± 63 nM. Also, the “F1+2 increase” value in data set [2] (setting [13]) is given as 1.6–1.9 fold. The “generation of F1+2” value in data set [3] is “concentration-dependently inhibited”. The “increase in ETP or Cmax” value in data set [4] was “No increase”.

Consider `N=C(N)c1ccc(CNC(=O)[C@@H]2CCN2C(=O)[C@H](NCC(=O)O)C2CCCCC2)cc1` [Melagatran], for which, in [1], the “maximal increase in Cmax over baseline” value is 8%. Besides, in [1], the “maximal increase in ETP over baseline” value came to 6%. In [1] (setting [14]), the “Cmax increase vs. control” value is on record as 2.2–2.7 fold. Also, the “ETP increase vs. control” value in data set [1] (setting [14]) is recorded as 1.9–2.2 fold. In addition, the IC50 was over 950 nM in data set [1] (setting [9]); 940 ± 79 nM in data set [1] (setting [10]); over 950 nM in data set [1] (setting [11]); 732 ± 43 nM in data set [1] (setting [12]); 368 ± 40 nM in data set [2] (absence of rhs-TM). Moreover, the “F1+2 increase” value in [2] (setting [13]) is given as 1.8–2.0 fold. The “generation of F1+2” value in data set [3] is listed as “concentration-dependently inhibited”. Further, in data set [4], the “increase in ETP or Cmax” value is recorded as “No increase”. The fibrinogen levels in the data set on plasma fibrinogen (0.03 mg kg^−1 i.v., TF control 2.34 ± 0.08 g L^−1, P < 0.001) turned out to be 1.41 ± 0.20 g/L. In data set [5] (0.01 mg kg^−1 i.v., P < 0.01), the “TAT increase vs. TF control” value turned out to be 1.6 fold. Moreover, the “effect on TF-induced increase in TAT levels” value in data set [5] was “reduced”. Also, the platelet count in the data set on platelet count (0.01 mg kg^−1 i.v., TF control 644 × 10^3 μL^−1) was found to be 559000 µL⁻¹. In addition, the “increase in the affinity of the thrombin inhibitor for the thrombin bound to TM” value with thrombin bound to TM is on record as “twofold increase”. Also, the values for the Plasma concentration in data set [6] (0.01 mg kg^−1 i.v.) and in [6] (0.3 mg kg^−1 i.v.) were 19.2 ± 0.9 ng/mL and 524.7 ± 26.1 ng/mL, respectively. The APTT prolongation amounted to 1.26 ± 0.05 x-fold over baseline in [7] (0.001 mg kg^−1 i.v.); 1.34 ± 0.05 x-fold over baseline in data set [7] (0.003 mg kg^−1 i.v.); 1.68 ± 0.03 x-fold over baseline in [7] (0.01 mg kg^−1 i.v.); 2.17 ± 0.23 x-fold over baseline in [7] (0.03 mg kg^−1 i.v.); 2.08 ± 0.18 x-fold over baseline in [7] (0.1 mg kg^−1 i.v.); 3.11 ± 0.27 x-fold over baseline in data set [7] (0.3 mg kg^−1 i.v.).

With `O=C(NC[C@H]1CN(c2ccc(N3CCOCC3=O)cc2)C(=O)O1)c1ccc(Cl)s1` [Rivaroxaban], the IC50 in data set [1] (setting [9]) amounted to 44 ± 6 nM; in data set [1] (setting [10]) it was 66 ± 5 nM; in data set [1] (setting [11]), 57 ± 8 nM; in data set [1] (setting [12]), 697 ± 106 nM; in data set [2] (absence of rhs-TM), 12 ± 7 nM; in data set [2] (setting [13]), 14 ± 7 nM. In [3], the “generation of F1+2” value was “concentration-dependently inhibited”. Moreover, the fibrinogen concentration entry in the data set with plasma fibrinogen (setting [15]) is recorded as “not affected”. The “effect on TF-induced increase in TAT levels” value in data set [5] is “complete inhibition”. Further, in the data set on platelet count (setting [15]), the platelet count entry is “not affected”. The PT prolongation is given as 1.00 ± 0.04 x-fold over baseline with prothrombin time (0.001 mg kg^−1 i.v.); 1.02 ± 0.02 x-fold over baseline in the data set on prothrombin time (0.003 mg kg^−1 i.v.); 0.96 ± 0.02 x-fold over baseline in the data set with prothrombin time (0.01 mg kg^−1 i.v.); 1.03 ± 0.02 x-fold over baseline in the data set with prothrombin time (0.03 mg kg^−1 i.v.); 1.26 ± 0.06 x-fold over baseline in the data set on prothrombin time (0.1 mg kg^−1 i.v.); 1.92 ± 0.05 x-fold over baseline in the data set on prothrombin time (0.3 mg kg^−1 i.v.). The “prolongation of PT over the dose range” value in the data set with prothrombin time (dose range 0.001–0.3 mg kg^−1 i.v.) is given as 1.0–1.9 fold over baseline.

As to `N=C(N)NCCCNC(=O)[C@@H]1CCCCN1C(=O)[C@@H](CC1CCCCC1)NCC(=O)O` [inogatran], the “increase in the affinity of the thrombin inhibitor for the thrombin bound to TM” value in the data set on thrombin bound to TM is on record as “twofold increase”.

As to `CCOC(=O)CN[C@@H](C(=O)N1CC[C@H]1C(=O)NCc1ccc(/C(N)=N\O)cc1)C1CCCCC1` [ximelagatran], in data set [8], the “mortality rate, dose-dependent” value was “up to 67%” and the “mortality rate, time-dependent” value is reported as at most 88%.
